High-throughput results (PubChem)
In the library only some 2.3% were active in any assay of this set; here they are far more common.
TRPC6 act: mouse TRPC6 channel activation | Q61143 | HEK293-TRPC6 membrane potential dye fluorescence; stronger effect = higher value | B-score at 10 µM | 310,000 tested, 0.13% active;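 active means B-score of the integrated fluorescence ratio above library mean plus 3 SD, and starting fluorescence ratio within library mean plus 5 SD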;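 further: higher score means more depolarization so channel activation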
TRPC4 PAM: TRPC4 (mouse) allosteric potentiation; Q9QUQ5; HEK293 TRPC4beta/mu-opioid, DAMGO EC20, Fluo-4 Ca2+ flux; stronger effect = higher value; B-score at 10 µM; 310,000 tested, 0.42% active;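 active means B-score of calcium response area above 5 SD of library B-scores, with initial fluorescence ratio within 5 SD of library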;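 further: B-score of integrated fluorescence ratio over time as area under calcium response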
Target sequence (Q9QUQ5 whole entry, looked up): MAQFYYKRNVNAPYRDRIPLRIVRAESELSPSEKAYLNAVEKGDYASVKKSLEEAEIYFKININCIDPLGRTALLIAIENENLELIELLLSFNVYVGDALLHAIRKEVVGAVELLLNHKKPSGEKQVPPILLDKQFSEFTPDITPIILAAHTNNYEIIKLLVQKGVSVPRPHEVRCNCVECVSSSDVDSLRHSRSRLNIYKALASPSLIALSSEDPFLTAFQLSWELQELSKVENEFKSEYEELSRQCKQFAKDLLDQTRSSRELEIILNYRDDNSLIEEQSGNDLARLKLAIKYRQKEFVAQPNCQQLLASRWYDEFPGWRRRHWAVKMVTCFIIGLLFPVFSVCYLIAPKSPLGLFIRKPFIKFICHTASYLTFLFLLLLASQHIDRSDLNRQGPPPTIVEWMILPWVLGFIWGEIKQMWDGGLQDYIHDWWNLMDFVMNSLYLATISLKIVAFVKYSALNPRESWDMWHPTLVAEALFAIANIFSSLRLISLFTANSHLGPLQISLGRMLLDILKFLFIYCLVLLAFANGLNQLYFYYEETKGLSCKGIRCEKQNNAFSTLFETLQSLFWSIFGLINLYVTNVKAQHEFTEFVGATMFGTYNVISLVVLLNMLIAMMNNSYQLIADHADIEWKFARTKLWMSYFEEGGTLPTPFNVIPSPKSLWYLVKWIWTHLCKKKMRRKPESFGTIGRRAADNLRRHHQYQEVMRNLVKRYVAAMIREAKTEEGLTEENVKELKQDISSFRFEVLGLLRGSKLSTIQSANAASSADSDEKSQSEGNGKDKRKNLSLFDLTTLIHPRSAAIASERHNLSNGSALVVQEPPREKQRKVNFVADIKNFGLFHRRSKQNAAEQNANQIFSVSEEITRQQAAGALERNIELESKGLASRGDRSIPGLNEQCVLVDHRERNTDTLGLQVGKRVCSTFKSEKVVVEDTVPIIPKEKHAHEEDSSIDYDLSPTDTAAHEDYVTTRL
TRPC4 block: TRPC4 (mouse) channel inhibition; Q9QUQ5; HEK293 TRPC4beta/mu-opioid, DAMGO-evoked Fluo4 calcium flux; stronger effect = lower value; B-score at 10 µM; 300,000 tested, 0.39% active;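 active means B-score over 3 SD under the library average, no early fluorescence shift, positive overall ratio signal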
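Material: HEK293 cells with stable TRPC4beta plus mu-opioid receptor expression; probe or stimulus: DAMGO in two steps, submaximal then maximal; technique: Fluo4 calcium fluorescence by kinetic imaging, 5 s 1 Hz baseline; measure: integrated fluorescence ratio relative to baseline, converted to per-well B score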
TRPC4 act: opens the mouse TRPC4 cation channel; Q9QUQ5; 310,000 tested, 0.49% active; HEK293 TRPC4beta/mu-opioid, Fluo4 calcium fluorescence; stronger effect = higher value; B-score at 10 µM; AID 2237;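 active means B-score above 5 SD of library B-scores, and initial fluorescence ratio not above library mean plus 5 SD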;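 further: positive B-score marks a calcium rise read as TRPC4 activation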
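Assay system – TRPC4beta and mu-opioid receptor HEK293 stable cells · Measured by – Fluo4 fluorescence, kinetic · Schedule – dye loading 45 min room temperature, 110 s kinetic read · Read-out – B-scored integrated calcium fluorescence ratio · Controls – buffer and maximal DAMGO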
TRPC6 inhibitor: mouse TRPC6 channel inhibition. Q61143. HEK293-TRPC6, membrane potential dye, ACh-evoked depolarization; stronger effect = lower value. B-score at 10 µM. 310,000 tested, 1.1% active. AID 2553;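 active means B-score under library mean minus 3 SD, initial fluorescence not abnormally high, positive integrated signal ratio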;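 further: B-score derived from integrated fluorescence ratio over the kinetic read; more negative B-score means stronger inhibition of depolarization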
TRPC4 sel inh 2: second check of whether TRPC6 inhibitors also affect mouse TRPC4; shares compounds with TRPC6 inhibitor; HEK293 TRPC4/MOR, membrane potential dye fluorescence; channel activated by saturating DAMGO dose; inhibition, % at 10 µM; 920 tested, 42% active;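 active means compounds whose fluorescence signal differed from control wells by over 3 SD, either direction, in both duplicate plates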
TRPC4 spec: selectivity of TRPC6 inhibitors: effect on mouse TRPC4 | activity change, negative = inhibition, % at 10 µM | shares compounds with TRPC6 inhibitor | HEK293 TRPC4/mu-opioid, membrane potential fluorescence | 920 tested, 61% active;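 active means rise or fall in signal beyond 3 SD of buffer-only wells in both replicate plates, either sign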;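 further: integrated kinetic ratio of fluorescence range over baseline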
HEK293 MPD ctr 2-1: parental HEK293 nonspecific activity of TRPC6 inhibitors, second screen; signal change vs control, % at 10 µM; parental HEK293 membrane potential dye fluorescence; maximal acetylcholine challenge after compound addition; shares compounds with TRPC6 inhibitor; 920 tested, 31% active;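 active means membrane potential signal moving either way by over 3 SD of the maximum-effect control, in both duplicate plates, meaning non-specific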
HEK293 MPD ctr-1: checks TRPC6 inhibitor effects in parental HEK293 cells | shares compounds with TRPC6 inhibitor | parental HEK293 membrane potential dye fluorescence | membrane potential signal change, % at 10 µM | 920 tested, 60% active | AID 2780;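 active means membrane potential signal shifting up or down by more than 3 SD of buffer-only wells, on both duplicate plates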
HEK293 MPD ctr-2: counter-screen for TRPC6 modulators: effect in parental HEK293 cells | shares compounds with TRPC6 inhibitor | membrane potential dye fluorescence | membrane potential signal change, % at 10 µM | 2,400 tested, 51% active | AID 488924;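 active means membrane potential signal moves up or down beyond 5 SD from buffer-only wells, on both duplicate plates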
HEK293 MPD ctr 2-2: parental HEK293 nonspecific activity of TRPC6 modulators, second screen; shares compounds with TRPC6 inhibitor; membrane potential dye fluorescence; after compound, maximal acetylcholine stimulation; inhibition, % at 10 µM; 2,400 tested, 14% active; AID 488926;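 active means membrane potential signal drops by more than 5 SD from the mean control signal, in both duplicate plates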;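 further: plate controls were acetylcholine ECmax control wells for no effect and buffer only wells for full effect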
TRPC4 ctr mod: tests whether TRPC6 modulators also affect mouse TRPC4; shares compounds with TRPC6 inhibitor; 2,400 tested, 69% active; HEK293 TRPC4/mu-opioid, membrane potential fluorescence; percent change from control (negative = decrease, positive = increase), % at 10 µM;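 active means membrane potential signal moved up or down beyond 5 SD of buffer control wells, in both duplicate plates, actives on both sides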;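 further: plate controls were assay buffer wells for no effect and DAMGO maximal-effect wells for full effect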
TRPC4/MOR inh 2: second selectivity test of TRPC6 modulators against mouse TRPC4. shares compounds with TRPC6 inhibitor. HEK293 TRPC4/mu-opioid, membrane potential dye fluorescence; stimulated with maximal-effect DAMGO. inhibition, % at 10 µM. 2,400 tested, 55% active. AID 488928;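 active means drop in membrane potential signal beyond 5 SD of the control wells in both duplicate plates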;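 further: TRPC4 counter screen for TRPC6 hits run under conditions tuned for TRPC6 not TRPC4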
TRPC6 inh conf: confirmation of mouse TRPC6 inhibitors. HEK293-TRPC6, membrane potential dye, ACh-evoked depolarization. 3,300 tested, 43% active. shares compounds with TRPC6 inhibitor. inhibition, % at 10 µM;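 active means fluorescence ratio falls more than 5 SD below the full-stimulation control mean, in both duplicate runs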;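 further: integrated fluorescence ratio of peak minus minimum over baseline after agonist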
TRPC6 act conf: mouse TRPC6 activator confirmation; AID 488961; 2,800 tested, 11% active; HEK293-TRPC6 membrane potential dye fluorescence, FDSS; shares compounds with TRPC6 inhibitor; activation, % at 10 µM;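 active means ratio signal rise beyond 5 SD above unstimulated control wells' mean, seen in both duplicate runs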;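 further: plate controls were buffer EC0 wells for no effect and acetylcholine ECmax response for full effect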
* hit, by the source's call; i = inactive; nt = no result given.

SMILES	TRPC6 act	TRPC4 PAM	TRPC4 block	TRPC4 act	TRPC6 inhibitor	HEK293 MPD ctr-2	HEK293 MPD ctr 2-2	TRPC4 ctr mod	TRPC4/MOR inh 2	TRPC6 inh conf	TRPC6 act conf	others
COc1ccc(C)c2sc(N(CCCN(C)C)C(=O)c3ccc(S(=O)(=O)N4CCc5ccccc5C4)cc3)nc12	i	i	i	i	i	nt	nt	nt	nt	nt	nt
COc1ccc(/C(C)=N/NC(=O)CNC(=O)/C=C\c2ccccc2OC)c(OC)c1	i	i	i	i	i	nt	nt	nt	nt	nt	nt
Cc1ccn2c(Nc3ccccc3C)c(-c3ccccn3)nc2c1	i	i	i	i	-5.7*	-130%*	i	-27%*	81%*	i	i
Cc1cccc(NC(=O)/C(C#N)=C/c2cccc([N+](=O)[O-])c2)n1	i	i	i	i	i	nt	nt	nt	nt	nt	nt
CCc1ccc2c(c1)[C@]1(C(=O)N2)[C@@H]2C(=O)N(Cc3ccccc3)C(=O)[C@@H]2[C@@H]2CCCN21	i	i	i	i	i	nt	nt	nt	nt	nt	nt
O=C(Nc1ccccc1-c1ccccc1)NC1CC2CCCC(C1)N2CCc1ccccc1 (stereo not given)	i	i	i	i	-7*	nt	nt	nt	nt	65%*	i	TRPC4 sel inh 2=46%*;TRPC4 spec=i;HEK293 MPD ctr 2-1=i;HEK293 MPD ctr-1=-0.2%*
CCC(C)NC(=O)C1CCC(=O)N1CCc1ccccc1 (stereo not given)	i	i	i	i	i	nt	nt	nt	nt	nt	nt
COc1ccc(-n2c(-c3ccc(Br)cc3)c[n+]3c2CCc2ccccc2-3)cc1	i	i	i	i	-5.3*	-150%*	i	18%*	62%*	i	i
O=C(OCCN1CCCC1)C1(c2ccccc2)CCCC1	i	i	i	i	-8*	nt	nt	nt	nt	64%*	nt	TRPC4 sel inh 2=i;TRPC4 spec=9.8%*;HEK293 MPD ctr 2-1=16%*;HEK293 MPD ctr-1=13%*
Cc1cc(C)c2nc(N(CCCN(C)C)C(=O)C3=COCCO3)sc2c1	i	i	i	i	i	nt	nt	nt	nt	nt	nt
Cc1ccc(Cl)c2c1=NC(=O)C=2c1[nH]c(=S)[nH]c1O	i	i	i	i	i	nt	nt	nt	nt	nt	nt
Cc1ccccc1NC(=O)c1c(C)nn(-c2ccccc2)c1Cl	i	i	i	i	i	nt	nt	nt	nt	nt	nt
COc1ccc(C(=O)C2CCCN(Cc3cc(C)c(O)c(C)c3)C2)c(OC)c1 (stereo not given)	i	i	i	i	i	nt	nt	nt	nt	nt	nt
COc1ccc(C(=O)N2CCCC2(C#N)c2ccccc2)cc1[N+](=O)[O-] (stereo not given)	i	i	i	i	-7.6*	nt	nt	nt	nt	i	i	TRPC4 sel inh 2=i;TRPC4 spec=0.7%*;HEK293 MPD ctr 2-1=i;HEK293 MPD ctr-1=i
O=C(Nc1ccc(Oc2ccccc2)nc1)C1CCCCN1Cc1ccco1 (stereo not given)	i	i	i	i	i	nt	nt	nt	nt	nt	nt
COc1cccc2sc3ccc(NCCC4CCCN4C)cc3c(=O)c12 (stereo not given)	i	i	i	i	-6.8*	nt	nt	nt	nt	i	nt	TRPC4 sel inh 2=65%*;TRPC4 spec=21%*;HEK293 MPD ctr 2-1=i;HEK293 MPD ctr-1=17%*
CCCCOc1ccc(S(N)(=O)=O)cc1	i	i	i	i	i	nt	nt	nt	nt	nt	nt
Cc1oc(-c2ccc(Cl)cc2)nc1CN1CCCC(C(=O)NC2CC2)C1 (stereo not given)	i	i	i	i	i	nt	nt	nt	nt	nt	nt
Cc1cc2c(=O)n(C)c(SCC(=O)Nc3cccc(F)c3)nc2s1	i	i	i	i	i	nt	nt	nt	nt	nt	nt
O=C(NC1CCS(=O)(=O)C1)c1cnccn1 (stereo not given)	i	i	i	i	i	nt	nt	nt	nt	nt	nt
Cc1cc(C)n(-c2cc(Cl)cc(Cl)c2)c(=O)c1C#N	i	i	i	i	i	nt	nt	nt	nt	nt	nt
CCOC(=O)C1=C(CN2CCN(CCC#N)CC2)NC(=O)NC1c1ccc2c(c1)OCO2 (stereo not given)	i	i	i	i	i	nt	nt	nt	nt	nt	nt
Brc1ccc(-c2c[n+]3c(n2-c2ccccc2)SCC3)cc1	i	i	i	i	-7.2*	nt	nt	nt	nt	i	i	TRPC4 sel inh 2=i;TRPC4 spec=-15%*;HEK293 MPD ctr 2-1=-20%*;HEK293 MPD ctr-1=-228%*
C=CCn1c(/N=C/c2ccc(N(C)C)cc2)nc2ccccc21	22*	10*	i	86*	-6.6*	890%*	i	68%*	76%*	82%*	262%*
COc1cccc(N2CCc3c(C)nc4ccc(Cl)cc4c32)c1	i	i	i	i	-6.2*	i	58%*	i	88%*	62%*	i
O=C(CCc1cccc(Cl)c1)N1CCCC(Nc2ccccc2)C1 (stereo not given)	i	i	i	i	-8.6*	nt	nt	nt	nt	55%*	i	TRPC4 sel inh 2=i;TRPC4 spec=i;HEK293 MPD ctr 2-1=i;HEK293 MPD ctr-1=i
O=C(c1cccc(C(F)(F)F)c1)C1CCCN(Cc2cccn2-c2ccccn2)C1 (stereo not given)	i	i	-5*	i	-7.5*	nt	nt	nt	nt	57%*	i	TRPC4 sel inh 2=35%*;TRPC4 spec=18%*;HEK293 MPD ctr 2-1=i;HEK293 MPD ctr-1=14%*
CCN(CC)CCN1c2ccccc2Sc2ccccc21	i	i	-6*	i	-6.2*	92%*	i	49%*	64%*	55%*	nt
CC(C)C[C@H](NC(=O)c1[nH]cnc1C(=O)N[C@@H](C)C(=O)OCc1ccccc1)C(=O)OC(C)(C)C	i	i	i	i	-5.8*	i	i	i	i	i	i
COCCNC(=O)c1cc2c(=O)n3cccc(C)c3nc2n(Cc2ccncc2)c1=N	i	i	i	i	-11*	nt	nt	nt	nt	i	i	TRPC4 sel inh 2=78%*;TRPC4 spec=-11%*;HEK293 MPD ctr 2-1=-118%*;HEK293 MPD ctr-1=-230%*
